The values below come from ChEMBL document CHEMBL3751681, “Natural product-based synthesis of novel anti-infective isothiocyanate- and isoselenocyanate-functionalized amphilectane diterpenes” (Bioorg Med Chem Lett, 2016).

In brackets after ≈: the same amount, converted by molar mass.

For one data set, the system named is Vero. As to the kind of experiment: Cytotoxicity against African green monkey Vero cells by MTS assay. The note with it: Chlorocebus sabaeus. It counts as cell-based. A general note: Tetrazolium dyes change colour on reduction, which living cells bring about.
The test system of data set [1] is Plasmodium falciparum. As to the kind of experiment: Antiplasmodial activity against chloroquine-resistant Plasmodium falciparum Dd2 infected in human RBCs after 72 hrs by SYBR Green based parasite proliferation assay. It counts as functional, organism-based. The note with it: Dd2, 72 h. In a few lines: (§1)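 P. falciparum (3D7 or Dd2) grown in human O+ erythrocytes in RPMI 1640 with gentamicin, hypoxanthine, HEPES, bicarbonate, glucose, Albumax and 5% human serum. Gassed with 3% CO2, 1% O2, 96% N2 and held at 37°C. Parasites exposed to serial compound dilutions for 72 h. Parasite DNA increase read by SYBR Green fluorescence (ex 495, em 525 nm).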

Data set [2] can be described thus: Selectivity index, ratio of IC50 for African green monkey Vero cells to IC50 for chloroquine-resistant Plasmodium falciparum Dd2. The class given is toxicity, cell-based. The note with it: read-out: Ratio IC50.
A short description of data set [3]: Selectivity index, ratio of IC50 for African green monkey Vero cells to MIC for Mycobacterium tuberculosis H37Rv ATCC 27294. It counts as toxicity, cell-based. The note with it: read-out: Selectivity Index.
The nature of data set [4]: Selectivity index, ratio of IC50 for African green monkey Vero cells to IC50 for chloroquine-sensitive Plasmodium falciparum 3D7. It counts as toxicity, cell-based. The note with it: read-out: Ratio IC50.
For data set [5], the system named is Plasmodium falciparum. The experiment in a line: Antiplasmodial activity against chloroquine-sensitive Plasmodium falciparum 3D7 infected in human RBCs after 72 hrs by SYBR Green based parasite proliferation assay. It counts as functional, organism-based. The note with it: 3D7, 72 h. In a few lines: as §1
Data set [6] deals with Mycobacterium tuberculosis. As to the kind of experiment: Antimycobacterial activity against Mycobacterium tuberculosis H37Rv ATCC 27294 by microplate alamar blue assay. The class given is functional. In a few lines: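 Mtb H37Rv tested in the microplate Alamar blue assay; rifampicin served as positive control.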
On the technique in general: Resazurin is reduced to fluorescent resorufin, in cell work by metabolically active cells.

As a reminder, the IC50 is the concentration that gives 50% inhibition. As usually defined, the MIC is the lowest concentration found to suppress growth.

On to `C=C1CC[C@@]2(N=C=S)[C@H]3[C@H](CC[C@@H]2C)[C@@H](C)C[C@@H](CC(C)(C)N=C=S)[C@H]13`, for which the IC50 with Vero was over 100 µM; with Plasmodium falciparum [1] it was 11.6 µM; with Plasmodium falciparum [5] it was 11.8 µM. Further, the results for the selectivity ratio in data set [2], in data set [3] and in data set [4] were over 9, over 1 and over 8, respectively. Moreover, the minimal inhibitory concentration (MIC) in data set [6] worked out at 99.1 µM (≈ 38.5 µg/mL).
For the compound `C=C1CC[C@@]2(N=C=[Se])[C@H]3[C@H](CC[C@@H]2C)[C@@H](C)C[C@@H](CC(C)(C)N=C=[Se])[C@H]13`, the IC50 is 48.6 µM in the data set with Vero, 0.0066 µM in the data set with Plasmodium falciparum [1] and 0.0025 µM in the data set with Plasmodium falciparum [5]. Further, the values for the selectivity ratio in data set [2], in data set [3] and in data set [4] were 7360, 12.4 and 19400, respectively. The minimum inhibitory concentration (MIC) in data set [6] stood at 3.9 µM (≈ 1.88 µg/mL).
With `[C-]#[N+]C(C)(C)C[C@@H]1C[C@H](C)[C@H]2CC[C@H](C)[C@@]3([N+]#[C-])CCC(=C)[C@@H]1[C@H]23` [DIISOCYANOAMPHILECTENE], in the data set on Plasmodium falciparum [1], the IC50 was 0.0031 µM. For the same compound, the figures for the selectivity ratio in data set [2], in data set [3] and in data set [4] were 32200, 10.2 and 83100, respectively. The same compound displayed an MIC in data set [6] of 9.8 µM (≈ 3.18 µg/mL).
For `CO[C@H]1/C=C/O[C@@]2(C)Oc3c(C)c(O)c4c(O)c(c(/C=N/N5CCN(C)CC5)c(O)c4c3C2=O)NC(=O)/C(C)=C\C=C\[C@H](C)[C@H](O)[C@@H](C)[C@@H](O)[C@@H](C)[C@H](OC(C)=O)[C@@H]1C` [RIFAMPIN], the IC50 with Vero is over 100 µM. The selectivity ratio in data set [3] was over 1100. The same compound yielded a minimum inhibitory concentration (MIC) in data set [6] of 0.09 µM (≈ 0.0741 µg/mL).
